The results in this text go back to ChEMBL document CHEMBL3739337, “Alkaloids with Different Carbon Units from Myrioneuron faberi” (J Nat Prod, 2015).

Molecules are shown by their SMILES. Where only a bound is given, the exact number is not on record here.

A short description of data set [1]: Cytotoxicity against human Huh7.5 cells. The format is cell-based, Huh-7. An outline of the steps: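 Huh7.5 human liver cells grown in DMEM with 10% inactivated fetal bovine serum and 1% penicillin–streptomycin at 37 °C, 5% CO2.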
Data set [2] in a line: Therapeutic index, ratio of CC50 for human Huh7.5 cells to EC50 for chimeric HCV FL-J6/JFH/JC1 infected in human Huh7.5 cells. Type of data set: cell-based, Huh-7. The settings on record: read-out: Ratio CC50/EC50.
The test system of another data set is Hepatitis C virus. In words: Antiviral activity against chimeric HCV FL-J6/JFH/JC1 infected in human Huh7.5 cells assessed as reduction of intracellular viral RNA level after 72 hrs by RT-PCR assay. The format is functional, organism-based, Hepacivirus hominis. Particulars: FL-J6/JFH/JC1, Huh-7, 72 h. In a few lines:
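Huh7.5 cells in DMEM with 10% inactivated FBS at 37 °C, 5% CO2, seeded at 3 × 10^4 cells/cm2. After 24 h they were infected (about 45 IU per cell) and given compound or solvent control at the same time. At 72 h, intracellular HCV RNA was measured against GAPDH by one-step RT-PCR (2ΔΔCT). EC50 was derived by the Reed and Muench method.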

Usually CC50 stands for the concentration giving 50% cytotoxicity. A lower CC50 goes with greater toxicity to the cells. In general, EC50 refers to the concentration needed to bring the measured effect to its halfway point. As for `O=CC1=CN2[C@@H]3[C@@H](CCC[C@H]3CN3CCCC[C@@H]32)C1`, the CC50 in data set [1] is more than 100 µM. Further, the selectivity ratio in data set [2] was more than 30.6. Also, the EC50 with Hepatitis C virus stood at 3.27 µM.
The matching figures for `O=C1CC[C@@H]2CCC[C@H]3CN4CCC[C@H](C[C@H]5CCCN6C[C@@H]7CCC[C@H]8CCC(=O)N([C@H]87)[C@H]56)[C@H]4N1[C@H]23`: more than 100 µM, more than 9.5 and 10.5 µM.
Consider `O=C1CC[C@@H]2CCC[C@H]3CN4CCCC[C@H]4N1[C@H]23`, for which the cytotoxic concentration (CC50) in data set [1] is more than 100 µM. Further, in data set [2], the selectivity ratio was more than 3.3. Besides, the 50% effective concentration (EC50) in the data set with Hepatitis C virus came out at 30.6 µM.
The matching figures for `COC[C@@H]1CCCN2C[C@@H]3CCC[C@H]4CC(C=O)=CN([C@H]43)[C@@H]12`: more than 100 µM, more than 109 and 0.92 µM.
The matching figures for `C1C[C@H]2CCCN3[C@H]2[C@@H](C1)CN1CCCC[C@@H]13`: 95.9 µM, 13 and 7.35 µM.
Regarding `CCC[C@H](NC(=O)[C@@H]1[C@H]2CCC[C@H]2CN1C(=O)[C@@H](NC(=O)[C@@H](NC(=O)c1cnccn1)C1CCCCC1)C(C)(C)C)C(=O)C(=O)NC1CC1` [TELAPREVIR], in data set [1], the CC50 stood at 47.8 µM. The selectivity ratio in data set [2] was found to be 371. Moreover, the EC50 with Hepatitis C virus is 0.129 µM.
